Broadly, the MIC is the least concentration at which growth counts as inhibited.

Here are results for 67 molecules from ChEMBL document CHEMBL1821640, “Novel 1,2,3-triazole derivatives for use against Mycobacterium tuberculosis H37Rv (ATCC 27294) strain” (J Med Chem, 2011).

Series [1] deals with Mycobacterium tuberculosis. Nature of the series: Antimicrobial activity against Mycobacterium tuberculosis H37Rv ATCC 27294 after 5 days by Microplate Alamar blue assay. The note with it: H37Rv ATCC 27294, 120 h. Type of series: functional. Put shortly:
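M. tuberculosis H37Rv grown 24 h at 37 °C, 150 rpm, in Middlebrook 7H9 + 10% OADC, washed, set to 0.1 McFarland and diluted 1:25. Two-fold dilutions in 7H9, final […], 5 days at 37 °C. Resazurin (Alamar Blue)/10% Tween 80 added for 24 h. MIC is the lowest concentration preventing a blue-to-pink change. Triplicates averaged.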

The nature of series [2]: Cytotoxicity against human HepG2 cells after 24 hrs by MTT assay. Format: cell-based. The note with it: read-out: MLD50. The essentials:
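HepG2 cells kept in RPMI 1640 with 10% heat-inactivated FCS and gentamicin at 37 °C under 5% CO2. Seeded at 5 × 10^3 cells/well and allowed to adhere for 18 h. Exposed to compound at 200–25 μg/mL for 24 h, then MTT (5 mg/mL solution) for 3 h. Absorbance is taken as % of untreated control after background subtraction, and MLD50 is derived.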

The nature of series [3]: Selectivity index, ratio of MDL50 for human HepG2 cells to MIC for Mycobacterium tuberculosis H37Rv ATCC 27294. Format: functional.
Series [4] can be described thus: Selectivity index, ratio of MDL50 for african green monkey BGM cells to MIC for Mycobacterium tuberculosis H37Rv ATCC 27294. Type of series: functional.
The nature of series [5]: Cytotoxicity against african green monkey BGMK cells after 24 hrs by MTT assay. The settings on record: chlorocebus aethiops, read-out: MLD50. Format: cell-based. In general terms: Tetrazolium dyes change colour on reduction, which living cells bring about.

In brackets after ≈: the same amount, converted by molar mass. Some results are limits rather than exact numbers.

Turning to `O=Cc1cn(-c2cccc(Cl)c2)nn1`, the MIC in series [1] turned out to be 121 µM.

`Nc1nnc(-c2cccc(-n3cc(CO)nn3)c2)s1` showed an MIC in series [1] greater than 100 mg/L.

`N#Cc1ccc(-n2cc(CF)nn2)cc1` had an MIC in series [1] greater than 100 mg/L.

For `FC(F)(F)c1cn(-c2cc(Cl)cc(Cl)c2)nn1`, the MIC in series [1] was found to be 177 µM.

`FCc1cn(-c2ccc(Cl)cc2)nn1` had an MIC in series [1] of 472 µM.

In series [1], `COc1ccccc1-n1cc(C=O)nn1` registered an MIC of 246 µM.

As for `O=Cc1cn(-c2ccccc2)nn1`, the minimal inhibitory concentration (MIC) in series [1] stood at 144 µM.

As to `O=Cc1cn(-c2ccccc2Cl)nn1`, in series [1], the lowest concentration to inhibit growth (MIC) was 241 µM.

`COc1ccc(-n2cc(CO)nn2)cc1` came in with an MIC in series [1] greater than 100 mg/L.

In series [1], `NNC(=O)c1ccncc1` [ISONIAZID] showed an MIC of 0.437 µM.

`Cc1cccc(-n2cc(C=O)nn2)c1`: in series [1], the lowest concentration to inhibit growth (MIC) was 134 µM.

Molecule `Cc1ccc(-n2cc(CO)nn2)cc1` displayed an MIC in series [1] greater than 100 mg/L.

Turning to `O=C(N/N=C/c1cn(-c2cccc(Cl)c2)nn1)c1ccncc1`, the CC50 at 24 h in series [2] and in series [5] was greater than 1000 mg/L each time. Also, the Ratio in series [3] and in series [4] was greater than 1612 in each case. Besides, the MIC in series [1] came out at 1.8 µM.

The molecule `O=Cc1cn(-c2cc(Cl)ccc2Cl)nn1` showed an MIC in series [1] greater than 100 mg/L.

Molecule `N#Cc1cccc(-n2cc(CO)nn2)c1` showed an MIC in series [1] greater than 100 mg/L.

Turning to `Cc1ccccc1-n1cc(/C=N/NC(=O)c2ccncc2)nn1`, the CC50 at 24 h was 314 mg/L (≈ 1030 µM) in series [2] and greater than 1000 mg/L in series [5]. For the same molecule, the Ratio in series [3] is 126; in series [4], 400. The MIC in series [1] came to 8.1 µM.

Turning to `OCc1cn(-c2cccc(Cl)c2)nn1`, the minimum inhibitory concentration (MIC) in series [1] was greater than 100 mg/L.

With `N#Cc1cccc(-n2cc(CF)nn2)c1`, the minimum inhibitory concentration (MIC) in series [1] is greater than 100 mg/L.

`OCc1cn(-c2ccc(Cl)c(Cl)c2)nn1` came in with a minimal inhibitory concentration (MIC) in series [1] greater than 100 mg/L.

Consider `N#Cc1cccc(-n2cc(C(F)F)nn2)c1`, for which inhibition of growth in series [1] (MIC) required 114 µM.

In turn, `COc1ccc(-n2cc(C=O)nn2)cc1` displayed a minimal inhibitory concentration (MIC) in series [1] of 123 µM.

Turning to `C=Cc1cn(-c2cc(Cl)ccc2Cl)nn1`, the CC50 at 24 h in series [2] and in series [5] was greater than 1000 mg/L in each case. Also, the Ratio in series [3] and in series [4] was greater than 321 throughout. Further, the MIC in series [1] was determined as 13 µM.

In series [1], `OCc1cn(-c2ccc(Br)cc2)nn1` came in with a minimum inhibitory concentration (MIC) greater than 100 mg/L.

With `OCc1cn(-c2ccccc2)nn1`, in series [1], the minimal inhibitory concentration (MIC) is greater than 100 mg/L.

Molecule `FC(F)c1cn(-c2cccc(Cl)c2)nn1` had an MIC in series [1] greater than 100 mg/L.

Take `C=Cc1cn(-c2ccccc2OC)nn1`: in series [1], the minimal inhibitory concentration (MIC) is greater than 100 mg/L.

On to `COc1ccc(-n2cc(/C=N/NC(=O)c3ccncc3)nn2)cc1`, for which the CC50 at 24 h in series [2] and in series [5] was greater than 1000 mg/L throughout. In addition, the Ratio in series [3] and in series [4] was greater than 400 in each case. 7.7 µM was the least that counted as inhibitory in series [1] (MIC).

In the case of `OCc1cn(-c2ccccc2Cl)nn1`, in series [1], the minimum inhibitory concentration (MIC) was greater than 100 mg/L.

In turn, `C=Cc1cn(-c2ccc(Cl)c(Cl)c2)nn1` displayed a minimum inhibitory concentration (MIC) in series [1] greater than 100 mg/L.

Molecule `COC(=O)c1cn(-c2cc(Cl)cc(Cl)c2)nn1` gave a minimum inhibitory concentration (MIC) in series [1] greater than 100 mg/L.

On to `O=Cc1cn(-c2ccc([N+](=O)[O-])cc2)nn1`, for which 115 µM was the least that counted as inhibitory in series [1] (MIC).

`O=C(N/N=C/c1cn(-c2ccccc2)nn1)c1ccncc1`: the CC50 at 24 h in series [2] and in series [5] was greater than 1000 mg/L each time. The Ratio in series [3] and in series [4] was greater than 400 throughout. 8.5 µM was the least that counted as inhibitory in series [1] (MIC).

In turn, `O=Cc1cn(-c2ccc(F)cc2)nn1` displayed an MIC in series [1] of 131 µM.

Take `OCc1cn(-c2cc(Cl)cc(Cl)c2)nn1`: in series [1], the minimal inhibitory concentration (MIC) is greater than 100 mg/L.

Consider `Cc1ccccc1-n1cc(C=O)nn1`, for which it took 267 µM to inhibit growth in series [1] (MIC).

In series [1], `Cc1ccccc1-n1cc(CO)nn1` came in with a minimal inhibitory concentration (MIC) greater than 100 mg/L.

Consider `Cc1ccc(-n2cc(C=O)nn2)cc1`, for which the lowest concentration to inhibit growth in series [1] (MIC) was 66.7 µM.

`C=Cc1cn(-c2ccccc2)nn1`: the minimum inhibitory concentration (MIC) in series [1] is greater than 100 mg/L.

Regarding `FCc1cn(-c2ccc(Br)cc2)nn1`, the minimum inhibitory concentration (MIC) in series [1] stood at 390 µM.

`COc1ccccc1-n1cc(CO)nn1`: the minimal inhibitory concentration (MIC) in series [1] is greater than 100 mg/L.

For the molecule `COc1cccc(-n2cc(CO)nn2)c1`, the MIC in series [1] is greater than 100 mg/L.

In series [1], `OCc1cn(-c2ccc(Cl)cc2)nn1` yielded an MIC greater than 100 mg/L.

On to `FCc1cn(-c2cccc(Cl)c2)nn1`, for which, in series [1], the minimum inhibitory concentration (MIC) was 472 µM.

As for `O=C(N/N=C/c1cn(-c2ccc(Cl)cc2)nn1)c1ccncc1`, the CC50 at 24 h in series [2] and in series [5] was greater than 1000 mg/L throughout. The Ratio in series [3] and in series [4] was greater than 1612 in each case. Further, the MIC in series [1] was found to be 1.8 µM.

In turn, `OCc1cn(-c2ccc(F)cc2)nn1` gave an MIC in series [1] greater than 100 mg/L.

In the case of `C=Cc1cn(-c2ccc(Cl)cc2)nn1`, 243 µM was the least that counted as inhibitory in series [1] (MIC).

In series [1], `C=Cc1cn(-c2ccc([N+](=O)[O-])cc2)nn1` had a minimum inhibitory concentration (MIC) greater than 100 mg/L.

With `Cc1cccc(-n2cc(CO)nn2)c1`, in series [1], the MIC was greater than 100 mg/L.

With `O=C(N/N=C/c1cn(-c2ccc([N+](=O)[O-])cc2)nn1)c1ccncc1`, the CC50 at 24 h in series [2] and in series [5] was greater than 1000 mg/L in each case. The Ratio in series [3] and in series [4] was greater than 1612 in each case. The same molecule displayed a minimum inhibitory concentration (MIC) in series [1] of 1.8 µM.

The molecule `N#Cc1ccc(-n2cc(CO)nn2)cc1` displayed an MIC in series [1] greater than 100 mg/L.

`COc1cccc(-n2cc(/C=N/NC(=O)c3ccncc3)nn2)c1`: the MIC in series [1] was 3.8 µM. The Ratio in series [4] is on record as greater than 800. The CC50 at 24 h in series [5] was greater than 1000 mg/L.

In the case of `Cc1cccc(-n2cc(/C=N/NC(=O)c3ccncc3)nn2)c1`, the CC50 at 24 h worked out at 124 mg/L (≈ 405 µM) in series [2] and 262 mg/L (≈ 855 µM) in series [5]. The figures for the Ratio in series [3] and in series [4] were 200 and 422, respectively. Moreover, 2 µM was the least that counted as inhibitory in series [1] (MIC).

As to `COc1ccccc1-n1cc(/C=N/NC(=O)c2ccncc2)nn1`, the CC50 at 24 h in series [2] and in series [5] was greater than 1000 mg/L throughout. The Ratio in series [3] and in series [4] was greater than 1612 in each case. Further, the lowest concentration to inhibit growth in series [1] (MIC) was 1.9 µM.

The molecule `COc1cccc(-n2cc(C=O)nn2)c1` registered an MIC in series [1] of 123 µM.

As for `O=Cc1cn(-c2ccc(Cl)cc2)nn1`, the figures for the CC50 at 24 h in series [2] and in series [5] were 71 mg/L (≈ 342 µM) and 97 mg/L (≈ 467 µM), respectively. The Ratio was found to be 6 in series [3] and 8 in series [4]. In addition, the MIC in series [1] worked out at 60.2 µM.

`Nc1nnc(-c2cccc(-n3cc(C(F)F)nn3)c2)s1` displayed a minimum inhibitory concentration (MIC) in series [1] of 340 µM.

With `O=Cc1cn(-c2ccc(Cl)c(Cl)c2)nn1`, the minimum inhibitory concentration (MIC) in series [1] is 207 µM.

`O=[N+]([O-])c1ccc(-n2cc(CO)nn2)cc1` came in with an MIC in series [1] greater than 100 mg/L.

As to `OCc1cn(-c2cc(Cl)ccc2Cl)nn1`, the minimum inhibitory concentration (MIC) in series [1] was greater than 100 mg/L.

`FCc1cn(-c2cc(Cl)cc(Cl)c2)nn1` displayed a minimal inhibitory concentration (MIC) in series [1] of 406 µM.

With `O=C(N/N=C/c1cn(-c2ccccc2Cl)nn1)c1ccncc1`, the CC50 at 24 h in series [2] was 263 mg/L (≈ 805 µM); in series [5], greater than 1000 mg/L. Besides, the Ratio was 210 in series [3] and greater than 800 in series [4]. In series [1], this molecule returned an MIC of 3.8 µM.

For the molecule `Cc1ccc(-n2cc(/C=N/NC(=O)c3ccncc3)nn2)cc1`, the figures for the CC50 at 24 h in series [2] and in series [5] were 118 mg/L (≈ 385 µM) and greater than 1000 mg/L, respectively. The figures for the Ratio in series [3] and in series [4] were 94 and greater than 800, respectively. The molecule further had a minimal inhibitory concentration (MIC) in series [1] of 4 µM.

On to `O=C(N/N=C/c1cn(-c2ccc(Cl)c(Cl)c2)nn1)c1ccncc1`, for which the CC50 at 24 h in series [2] and in series [5] was greater than 1000 mg/L throughout. Moreover, the Ratio in series [3] and in series [4] was greater than 400 each time. Besides, the MIC in series [1] worked out at 6.9 µM.

In series [1], `C=Cc1cn(-c2ccc(OC)cc2)nn1` yielded an MIC of 244 µM.

For the molecule `O=C(N/N=C/c1cn(-c2cc(Cl)ccc2Cl)nn1)c1ccncc1`, the CC50 at 24 h in series [2] and in series [5] was greater than 1000 mg/L each time. Besides, the Ratio in series [3] and in series [4] was greater than 800 in each case. In addition, in series [1], 3.4 µM was the least that counted as inhibitory (MIC).

For `O=C(N/N=C/c1cn(-c2ccc(F)cc2)nn1)c1ccncc1`, the CC50 at 24 h in series [2] and in series [5] was greater than 1000 mg/L each time. Also, the Ratio in series [3] and in series [4] was greater than 800 each time. For the same molecule, 4 µM was the least that counted as inhibitory in series [1] (MIC).

In series [1], `CO[C@H]1/C=C/O[C@@]2(C)Oc3c(C)c(O)c4c(O)c(c(/C=N/N5CCN(C)CC5)c(O)c4c3C2=O)NC(=O)/C(C)=C\C=C\[C@H](C)[C@H](O)[C@@H](C)[C@@H](O)[C@@H](C)[C@H](OC(C)=O)[C@@H]1C` [RIFAMPIN] showed an MIC of 1.21 µM.
